Test results published in ChEMBL document CHEMBL1165950, “Design and synthesis of new potent anticancer pyrazoles with high FLT3 kinase inhibitory selectivity” (Bioorg Med Chem, 2010).

Tests used:
Assay type in all cases: functional
NCI-H522 = assay: Cytotoxicity against human NCI-H522 cells assessed as cell growth at 10 uM; conditions: read-out: Activity
Summary of the method: (§1)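 NCI-60 screen: cells grown in RPMI 1640 with 5% FBS and 2 mM L-glutamine, plated at 5000–40,000 cells/well according to doubling time, and preincubated 24 h at 37 °C, 5% CO2. The single 10 µM dose (DMSO stock) was added, then incubated 48 h. Cells were TCA-fixed and stained with 0.4% SRB, read at 515 nm, and growth % calculated against time-zero and control plates.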

UO-31 = assay: Growth inhibition of human UO31 cells after 48 hrs by sulforhodamine B assay; conditions: UO-31, 48 h; for CC50: read-out: LC50 (the source's name)
Summary of the method: (§2)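 NCI 60-cell screen, five-dose mode. Cells grown in RPMI 1640 with 5% FBS and 2 mM L-glutamine and plated at 5000-40,000 cells/well according to doubling time. After 24 h preincubation, a Tz plate was TCA-fixed. Five concentrations (10-fold or 1/2 log dilutions) were applied for 48 h at 37 °C. SRB staining read at 515 nm. IC50 taken from [(Ti-Tz)/(C-Tz)]×100 = 50.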

SNB-75 [1] = assay: Cytotoxicity against human SNB75 cells assessed as cell growth at 0.01 uM after 48 hrs by sulforhodamine B assay; conditions: SNB-75, 48 h, read-out: Activity
A549 [2] = assay: Growth inhibition of human A549 cells after 48 hrs by sulforhodamine B assay; conditions: A549, 48 h
Summary of the method: (§3)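 NCI five-dose SRB assay in RPMI 1640 with 5% FBS and 2 mM L-glutamine. Cells were preincubated 24 h, then exposed 48 h at 37 °C to five concentrations (10-fold or half-log serial dilutions from DMSO stocks). TCA fixation, SRB staining, and absorbance at 515 nm followed. IC50 was taken where [(Ti−Tz)/(C−Tz)]×100 = 50, with Tz as time-zero cell density.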

A549 [3] = assay: Cytotoxicity against human A549 cells assessed as cell growth at 10 uM; conditions: read-out: Activity
Summary of the method: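 Single-dose NCI-60 screen at 10 µM. Cells were grown in RPMI 1640 with 5% FBS and 2 mM L-glutamine, then treated for 48 h at 37 °C. Protein was measured by SRB staining with absorbance at 515 nm. Percentage growth was recorded, and inhibition percentage was calculated as 100 minus growth percentage.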

A549 [4] = assay: Cytotoxicity against human A549 cells assessed as cell growth at 0.01 uM after 48 hrs by sulforhodamine B assay; conditions: A549, 48 h, read-out: Activity
Summary of the method: (§4)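 NCI-60 five-dose screen. Cells were grown in RPMI 1640 with 5% FBS and 2 mM L-glutamine, plated at 5000–40,000 cells/well and preincubated for 24 h. Time-zero plates were TCA-fixed. DMSO-solubilized drug was added at five concentrations (10-fold or ½-log serial dilutions) for 48 h at 37 °C, 5% CO2. Cells were TCA-fixed, stained with 0.4% SRB and read at 515 nm. Percent growth used time-zero, control and test absorbances.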

SNB-75 [5] = assay: Cytotoxicity against human SNB75 cells assessed as cell growth at 1 uM after 48 hrs by sulforhodamine B assay; conditions: SNB-75, 48 h, read-out: Activity
NCI-H23 [6] = assay: Cytotoxicity against human NCI-H23 cells assessed as cell growth at 1 uM after 48 hrs by sulforhodamine B assay; conditions: NCI-H23, 48 h, read-out: Activity
COLO 205 = assay: Cytotoxicity against human COLO205 cells assessed as cell growth at 1 uM after 48 hrs by sulforhodamine B assay; conditions: COLO 205, 48 h, read-out: Activity; summary of the method: as §4
KM12 = assay: Cytotoxicity against human KM12 cells assessed as cell growth at 0.001 uM after 48 hrs by sulforhodamine B assay; conditions: KM12, 48 h, read-out: Activity
[7] = Cytotoxicity against human Hs 578T cells assessed as cell growth at 0.001 uM after 48 hrs by sulforhodamine B assay; conditions: read-out: Activity
SK-MEL-5 = assay: Growth inhibition of human SK-MEL-5 cells after 48 hrs by sulforhodamine B assay; conditions: SK-MEL-5, 48 h; for CC50: read-out: LC50 (the source's name); summary of the method: as §2
MDA-MB-231 [8] = assay: Cytotoxicity against human MDA-MB-231 cells assessed as cell growth at 100 nM after 48 hrs by sulforhodamine B assay; conditions: MDA-MB-231, 48 h, read-out: Activity
HCT-15 = assay: Cytotoxicity against human HCT15 cells assessed as cell growth at 100 nM after 48 hrs by sulforhodamine B assay; conditions: HCT-15, 48 h, read-out: Activity
BT-549 [9] = assay: Growth inhibition of human BT549 cells after 48 hrs by sulforhodamine B assay; conditions: BT-549, 48 h; for CC50: read-out: LC50 (the source's name); summary of the method: as §3
TK-10 = assay: Cytotoxicity against human TK10 cells assessed as cell growth at 10 uM; conditions: read-out: Activity; summary of the method: as §1
SK-MEL-28 = assay: Cytotoxicity against human SK-MEL-28 cells assessed as cell growth at 0.01 uM after 48 hrs by sulforhodamine B assay; conditions: SK-MEL-28, 48 h, read-out: Activity
SW-620 = assay: Cytotoxicity against human SW620 cells assessed as cell growth at 0.001 uM after 48 hrs by sulforhodamine B assay; conditions: SW-620, 48 h, read-out: Activity
IGROV-1 = assay: Cytotoxicity against human IGROV1 cells assessed as cell growth at 0.001 uM after 48 hrs by sulforhodamine B assay; conditions: IGROV-1, 48 h, read-out: Activity
786-0 = assay: Cytotoxicity against human 786-0 cells assessed as cell growth at 0.01 uM after 48 hrs by sulforhodamine B assay; conditions: 786-0, 48 h, read-out: Activity; summary of the method: as §4
MDA-MB-231 [10] = assay: Cytotoxicity against human MDA-MB-231 cells assessed as cell growth at 10 uM after 48 hrs by sulforhodamine B assay; conditions: MDA-MB-231, 48 h, read-out: Activity
BT-549 [11] = assay: Cytotoxicity against human BT549 cells assessed as cell growth at 0.01 uM after 48 hrs by sulforhodamine B assay; conditions: BT-549, 48 h, read-out: Activity; summary of the method: as §4
HOP-62 = assay: Cytotoxicity against human HOP62 cells assessed as cell growth at 100 nM after 48 hrs by sulforhodamine B assay; conditions: HOP-62, 48 h, read-out: Activity
EKVX = assay: Cytotoxicity against human EKVX cells assessed as cell growth at 1 uM after 48 hrs by sulforhodamine B assay; conditions: read-out: Activity
NCI-H23 [12] = assay: Cytotoxicity against human NCI-H23 cells assessed as cell growth at 10 uM; conditions: read-out: Activity; summary of the method: as §1
SK-MEL-2 = assay: Cytotoxicity against human SK-MEL-2 cells assessed as cell growth at 100 nM after 48 hrs by sulforhodamine B assay; conditions: SK-MEL-2, 48 h, read-out: Activity
[13] = Growth inhibition of human NCI60 cells at 10 uM after 48 hrs by sulforhodamine B assay relative to control; conditions: NCI60, 48 h, read-out: GI
Summary of the method: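 Single-dose NCI screen at 10 µM across the 60-line panel, 48 h exposure at 37 °C after a 24 h preincubation. Adherent cells were fixed with cold TCA and stained with 0.4% SRB, and absorbance was read at 515 nm. Inhibition % was taken as 100 minus growth %, and the mean across all lines was reported.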

Structure (SMILES)	growth at 10 µM (NCI-H522) [%]	GI50 (UO-31) [nM]	TGI (UO-31) [µM]	CC50 (UO-31) [µM]	growth at 0.01 µM (SNB-75 [1]) [%]	GI50 (A549 [2]) [nM]	LC50 (A549 [2]) [µM]	TGI (A549 [2]) [µM]	growth at 10 µM (A549 [3]) [%]	growth at 0.01 µM (A549 [4]) [%]	growth at 1 µM (SNB-75 [5]) [%]	growth at 1 µM (NCI-H23 [6]) [%]	growth at 1 µM (COLO 205) [%]	growth at 0.001 µM (KM12) [%]	growth at 0.001 µM [7] [%]	GI50 (SK-MEL-5) [nM]	TGI (SK-MEL-5) [nM]	CC50 (SK-MEL-5) [µM]	growth at 0.1 µM (MDA-MB-231 [8]) [%]	growth at 0.1 µM (HCT-15) [%]	also measured
COc1cc(C)cc(-c2c(-c3ccnc(-c4ccc(N(C)C)cc4)c3)cnn2CC#N)c1	-23.6	508	> 100	> 100	65	155	> 100	> 100	22.2	59	10	17	3	95	88	39.4	309	> 100	-5	14	GI50 (BT-549 [9]): 75.1 nM; TGI (BT-549 [9]): 514 nM; CC50 (BT-549 [9]): > 100 µM; growth at 10 µM (TK-10): 36.6%; growth at 0.01 µM (SK-MEL-28): 20%; growth at 0.001 µM (SW-620): 105%; growth at 0.001 µM (IGROV-1): 95%; growth at 0.01 µM (786-0): 55%; growth at 10 µM (MDA-MB-231 [10]): 25%; growth at 0.01 µM (BT-549 [11]): 44%; growth at 0.1 µM (HOP-62): 33%; growth at 1 µM (EKVX): 9%; growth at 10 µM (NCI-H23 [12]): -10.3%; growth at 0.1 µM (SK-MEL-2): 14%; inhibition of growth at 10 µM [13]: 88.4%
COc1cc(C)cc(-c2c(-c3ccnc(-c4ccc(C(C)=O)cc4)c3)cnn2CC#N)c1	45	2610	> 100	> 100	78	3680	> 100	> 100	91.4	84	-5	19	-78	100	95	1940	4960	> 100	86	87	GI50 (BT-549 [9]): 3120 nM; TGI (BT-549 [9]): > 100000 nM; CC50 (BT-549 [9]): > 100 µM; growth at 10 µM (TK-10): 72.6%; growth at 0.01 µM (SK-MEL-28): 94%; growth at 0.001 µM (SW-620): 96%; growth at 0.001 µM (IGROV-1): 107%; growth at 0.01 µM (786-0): 98%; growth at 10 µM (MDA-MB-231 [10]): 26%; growth at 0.01 µM (BT-549 [11]): 86%; growth at 0.1 µM (HOP-62): 84%; growth at 1 µM (EKVX): 37%; growth at 10 µM (NCI-H23 [12]): 83.7%; growth at 0.1 µM (SK-MEL-2): 103%; inhibition of growth at 10 µM [13]: 33.4%
